CHO-K1 Ca antag = M1 antagonist counterscreen hit in parental CHO-K1 cells | ATP-induced calcium, Fluo-8 fluorescence | inhibition, % at 3 µM | actives 0.6% (n = 360,000);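 active means inhibition above a per-plate cutoff, the plate's mean sample inhibition plus 3 SD, cut at about 24% in these data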;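 further: 0% = DMSO plus EC80 ATP and 100% = DMSO alone without ATP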
CHO-K1 Ca ag = counter-screen for M1 agonists: effect in parental CHO-K1 cells; Fluo-8 calcium fluorescence; scaled to maximal ATP response, vehicle zero; activation, % at 3 µM; actives 0.48% (n = 360,000); in the data active means activation above about 15%;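 further: untransfected CHO-K1 host cells lacking M1 receptor as counterscreen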
OX1R antag-1 = blocks the human orexin 1 receptor | O43613 | OX1R-expressing cells, FRET antagonist read-out | inhibition, % at 6.6 µM | actives 1.8% (n = 330,000) | AID 485270; in the data active means inhibition mostly above about 38%, no sharp cut-off; inactive means mostly below about 40%;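 further: 0% = agonist challenge alone and 100% = reference antagonist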
Target sequence (O43613 whole entry, looked up): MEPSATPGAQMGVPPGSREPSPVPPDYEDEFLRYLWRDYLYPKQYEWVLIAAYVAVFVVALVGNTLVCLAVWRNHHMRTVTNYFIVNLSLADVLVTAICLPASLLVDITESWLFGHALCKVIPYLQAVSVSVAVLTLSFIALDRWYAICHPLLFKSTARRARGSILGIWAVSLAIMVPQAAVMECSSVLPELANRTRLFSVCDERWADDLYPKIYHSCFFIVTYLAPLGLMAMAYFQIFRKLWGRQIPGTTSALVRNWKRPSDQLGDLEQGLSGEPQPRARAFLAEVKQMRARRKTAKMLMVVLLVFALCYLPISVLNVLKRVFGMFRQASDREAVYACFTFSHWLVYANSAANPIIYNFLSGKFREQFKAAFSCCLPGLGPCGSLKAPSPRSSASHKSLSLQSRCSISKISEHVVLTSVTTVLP
CHO-K1 Ca PAM = counter-screen for M1 PAMs: effect in parental CHO-K1 cells; ATP EC20, Fluo-8 calcium fluorescence; 0% at ATP EC20, 100% at ATP max; activation, % at 3 µM; actives 0.02% (n = 360,000);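 active means activation above the run cutoff, the mean activation of all test compounds plus 3 SD, cut at about 40% in these data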;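 further: peak over basal fluorescence ratio in a 140 s read after ATP addition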
OX1R antag-2 = human HCRTR1 antagonism; O43613; CHO/OX1R cells, Fluo-8 calcium fluorescence, orexin A; inhibition, % at 5 µM; actives 0.43% (n = 330,000); AID 434989;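 active means inhibition above its plate's threshold, mean inhibition of all tested compounds on the plate plus 3 SD, cut at about 37% in these data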;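 further: 0% = orexin A challenge wells and 100% = SB-334867-A antagonist wells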
CHO parental Ca = counter-screen for OX1R antagonists: effect in parental CHO cells; parental CHO-K1, ATP-induced calcium, Fluo-8 fluorescence; inhibition, % at 5.6 µM; actives 0.63% (n = 330,000);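 active means inhibition above that plate's mean sample inhibition plus 3 SD, cut at about 26% in these data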;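 further: 0% = ATP-challenged DMSO wells and 100% = DMSO wells without ATP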
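Assay system: parental CHO cells; Read-out basis: percent inhibition of ATP-evoked calcium rise, normalized to controls; Benchmarks: ATP and no-ATP DMSO wells; Compound dosing: single nominal dose of 5.6 µM per compound; Signal: Fluo-8 calcium dye fluorescence; Also added: ATP as calcium-mobilizing challenge; Repeats: singlicate.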
The depositor's hits bear a star; . = no result given. In the library only some 2.9% were active in any assay of this set; here they are far more common.

SMILES	CHO-K1 Ca antag	CHO-K1 Ca ag	OX1R antag-1	CHO-K1 Ca PAM	OX1R antag-2	CHO parental Ca
COc1ccc2cc(Br)ccc2c1CC(=O)NC(C)(C)C	-2	-1	61	7	-3	54*
O=C(NC1CC2CCC(C1)N2Cc1ccccc1)c1ccccc1Br (stereo unspecified)	-5	0	8	12	-20	-10
O=c1[nH]c(=O)c2nnc(N/N=C\c3ccc(O)cc3)nc2[nH]1	2	0	62*	4	-14	-8
CN(C)c1ccc(/C=N/NC(=O)C(=O)/C=C2\NC3(CCCC3)Cc3ccccc32)cc1	7	0	19	13	-20	-19
Cc1ccccc1Nc1ccc2nonc2c1[N+](=O)[O-]	-2	0	.	-10	.	.
CS(=O)(=O)NCCCNc1ccc(Cl)cc1[N+](=O)[O-]	0	1	43*	-4	-8	-7
O=c1oc2ccccc2n1CCn1c2ccccc2c2nc3ccccc3nc21	-2	1	50	-1	-13	-18
CCOC(=O)C1=C(Cc2ccc(OC)cc2)C(=O)c2ccccc2C1=O	25*	15*	.	-2	.	.
O=C(NCCCN1CCOCC1)c1cc(Cl)ccc1Cl	2	1	7	19	-11	-8
CC1Sc2ccc(S(=O)(=O)CCC(=O)N3CCN(c4cccc(Cl)c4)CC3)cc2NC1=O (stereo unspecified)	20	15	14	-22	13	34*
CC(=O)N1CCOc2cc(S(=O)(=O)N3CCN(c4ccccc4)CC3)c(Cl)cc21	7	1	6	2	-8	6
COc1ccc([C@@H]2CC=C(C(=O)O)[C@H](c3ccc(Br)cc3)N2S(=O)(=O)c2ccccc2C)cc1	-7	1	53*	12	-14	-19
Cc1cc(C)cc(NC(=O)C2CCCN(S(=O)(=O)c3c(C)noc3C)C2)c1 (stereo unspecified)	-4	0	72*	-4	11	-17
Cc1nc2ccccn2c1-c1csc(Nc2cccc(O)c2)n1	2	11	.	18	.	.
CCOC(=O)Cn1cc(C#N)c(=O)[nH]c1=O	-3	0	8	-3	-22	-2
Cc1ccc(S(=O)(=O)N2CCOCC2)cc1NC(=O)COC(=O)CCOc1ccc(C(C)(C)C)cc1	-2	16*	13	-2	0	-1
COC(=O)c1ccc(OCC(=O)c2ccccc2OC)cc1	-3	1	45*	5	-22	-32
CSc1nc(N)nc(-c2cccs2)c1C#N	21	0	101*	-8	27	12
Cc1ccc(S(=O)(=O)n2nc(-n3c(C)ccc3C)c3c(F)cccc32)c2ccccc12	-4	0	1	11	-2	-8
O=C(NNC(=S)NC(=O)c1ccccc1[N+](=O)[O-])c1ccccc1	11	0	12	-5	-5	-6
CCN(CC)c1ccc(/C=N/N2CCOCC2)cc1	-13	1	12	8	-14	4
CCOc1ccc2nc3cc(NCc4ccc(OC)cc4)ccc3c(N)c2c1	-5	1	44*	-5	10	2
Cc1cccc(-n2c(=O)c(C#N)cc3c(=O)n4ccccc4nc32)c1	-5	0	60*	7	-11	-17
CN1CCS/C1=C/C=C1/SC(=S)N(Cc2ccccc2)C1=O	16	11	21	11	41	23
OCCCCCNc1ncnc2ccccc12	3	15*	34	3	6	18
SMILES	CHO-K1 Ca antag	CHO-K1 Ca ag	OX1R antag-1	CHO-K1 Ca PAM	OX1R antag-2	CHO parental Ca
COc1ccccc1NS(=O)(=O)c1cc([N+](=O)[O-])ccc1N/N=C/c1c(C)[nH]c2ccccc12	-19	4	15	3	46*	41*
CCOc1cc(N(CC)CC)ccc1/C=C(/C#N)c1nc2ccccc2[nH]1	21	19*	71*	-8	109*	70*
COCCNc1nc(NCc2ccccc2)nc2ccsc12	95*	77*	.	-16	.	.
CC1=NNC(=O)/C1=C\c1cn(-c2ccccc2)nc1-c1ccc(Cl)cc1	6	2	5	15	53*	37*
O=C(CCn1ccc2cc(S(=O)(=O)N3CCCC3)ccc21)NCCc1ccccc1	-6	2	13	19	-17	-13
CCn1nc(C(=O)Nc2ccccc2N2CCCC2)c2ccccc2c1=O	7	17*	6	-5	-42	-36
COc1ccc(CN(C)C(=O)CNC(=O)c2sc3ccccc3c2Cl)c(OC)c1	5	3	.	5	.	.
O=C(COC(=O)c1ccc([N+](=O)[O-])s1)NC(=O)NCc1ccccc1	-1	1	49*	23	-7	-7
Cc1c(C(=O)NCC2CCCO2)oc2ccc(Br)cc12 (stereo unspecified)	-3	0	25	3	-31	-27
COc1cc(OC)c(OC)cc1CNCCSc1nnnn1C	1	19*	10	11	-19	-13
O=S(=O)(Nc1ccc2cn[nH]c2c1)c1ccc(Cl)cc1	-5	5	11	-5	-1	-8
O=C(NCc1ccccc1)C(c1ccc(F)cc1)N(C(=O)c1csnn1)C1CCCC1 (stereo unspecified)	-4	4	33	0	-17	-11
O=C(Nc1ccccc1N1CCCC1)C1CCN(S(=O)(=O)c2ccc(F)cc2)CC1	1	0	18	-23	-16	11
CCOc1ccc(NC(=O)Nc2cc(C)ccc2F)cc1	4	2	18	12	-18	26
CC1(C(=O)Nc2ccc3c(c2)OCO3)CCN1Cc1csc2ccccc12 (stereo unspecified)	-24	0	.	40*	.	.
O=C(CN1C(=O)S/C(=C/c2ccncc2)C1=O)Nc1ccccc1	9	7	64*	-25	-7	-2
CCOC(=O)C1=C(c2ccccc2)NC(N)=NC1c1ccc(OCc2ccc(Cl)cc2)c(OC)c1 (stereo unspecified)	4	0	9	15	-17	-11
CCn1c(=NC(=O)c2ccco2)sc2cccc(F)c21	-2	0	65*	12	-4	-17
CCCCn1c(N)c(N(Cc2ccccc2OC)C(=O)COc2ccccc2OC)c(=O)[nH]c1=O	4	1	25	-9	-12	-13
